Our source for the Ki values is ChEMBL document CHEMBL1131000, “Synthesis and quantitative structure-activity relationships of N-(1-benzylpiperidin-4-yl)phenylacetamides and related analogues as potent and selective sigma1 receptor ligands” (J Med Chem, 1998).

Each structure is given as a SMILES string.

In the test the target is Sigma 2 receptor. Briefly: Binding affinity towards sigma 2 receptor site in rat liver membranes using [3H]DTG as radioligand in presence of (+)-pentazocine. The format is cell membranes, Membrane. The procedure, abridged:
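Male Sprague-Dawley rat liver crude P2 membranes, 35 μg protein, with 3 nM [3H]DTG plus 100 nM (+)-pentazocine to mask σ1 sites. Incubated in 50 mM Tris-HCl pH 8.0 for 120 min at 25 °C. Nonspecific binding defined with 5 μM DTG. Filtration, then scintillation counting. IC50 by nonlinear regression.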
What is called Ki is the equilibrium dissociation constant of an inhibitor or competing ligand from its target. `O=C(Cc1ccc(F)cc1F)NC1CCN(Cc2ccccc2)CC1`: the Ki is 130 nM.
The same measure for `O=C(Cc1ccccc1)NC1CCN(Cc2ccccc2)CC1`: 240 nM; for `CSc1ccc(NC(=O)NC2CCN(Cc3ccccc3)CC2)cc1`: 80.5 nM; for `COc1cccc(C(O)CNC2CCN(Cc3ccccc3)CC2)c1OC` (centres undefined): 535 nM.
The same measure for `O=C(Cc1ccccc1C(F)(F)F)NC1CCN(Cc2ccccc2)CC1`: 61.9 nM.
For `COc1ccc(CC(=O)NC2CCN(Cc3ccccc3)CC2)cc1OC` the value was over 1000 nM; for `O=C(Cc1ccccc1Cl)NC1CCN(Cc2ccccc2)CC1`, 174 nM; for `COc1ccccc1CC(=O)NC1CCN(Cc2ccccc2)CC1`, over 1000 nM.
Turning to `O=C(Cc1ccc(C(F)(F)F)cc1)NC1CCN(Cc2ccccc2)CC1`, the Ki worked out at 53.4 nM.
For `O=C(Cc1cccc([N+](=O)[O-])c1)NC1CCN(Cc2ccccc2)CC1` the value was 79.2 nM; for `O=C(Cc1ccc(F)c(F)c1)NC1CCN(Cc2ccccc2)CC1`, 53.5 nM; for `COc1cc(CC(=O)NC2CCN(Cc3ccccc3)CC2)cc(OC)c1OC`, over 1000 nM.
Consider `O=C(Cc1ccccc1F)NC1CCN(Cc2ccccc2)CC1`, for which the Ki came to 667 nM.
The same measure for `O=C(Cc1ccc(Cl)c(Cl)c1)NC1CCN(Cc2ccccc2)CC1`: 14.6 nM.
The same measure for `COc1ccc(OC)c(CC(=O)NC2CCN(Cc3ccccc3)CC2)c1`: over 1000 nM; for `O=C(Cc1cc(F)cc(F)c1)NC1CCN(Cc2ccccc2)CC1`: 37.3 nM.
The same measure for `O=C(Cc1ccc(Br)cc1)NC1CCN(Cc2ccccc2)CC1`: 23.9 nM; for `O=C(Cc1ccc2c(c1)OCO2)NC1CCN(Cc2ccccc2)CC1`: 290 nM.
Consider `O=C(Cc1cccc(C(F)(F)F)c1)NC1CCN(Cc2ccccc2)CC1`, for which the Ki stood at 37.8 nM.
The same measure for `O=C(Cc1ccc(F)cc1)NC1CCN(Cc2ccccc2)CC1`: 69.2 nM.
The same measure for `O=C(Cc1c(F)cccc1F)NC1CCN(Cc2ccccc2)CC1`: 207 nM; for `COc1ccc(NC(=O)NC2CCN(Cc3ccccc3)CC2)c(OC)c1`: 227 nM.
For `COc1ccc(CC(=O)NC2CCN(Cc3ccccc3)CC2)cc1` the value was 483 nM.
With `CSc1ccc(CC(=O)NC2CCN(Cc3ccccc3)CC2)cc1`, the Ki stood at 83.3 nM.
For `Nc1ccc(CC(=O)NC2CCN(Cc3ccccc3)CC2)cc1` the value was over 1000 nM.
For the molecule `O=C(Cc1ccccc1[N+](=O)[O-])NC1CCN(Cc2ccccc2)CC1`, the Ki is 493 nM.
With `O=C(Cc1ccccc1Br)NC1CCN(Cc2ccccc2)CC1`, the Ki is 86.6 nM.
On to `O=C(Cc1cc(F)ccc1F)NC1CCN(Cc2ccccc2)CC1`, for which the inhibition constant (Ki) was 129 nM.
The same measure for `O=C(Cc1cccc(O)c1)NC1CCN(Cc2ccccc2)CC1`: over 1000 nM; for `O=C(Cc1ccc(O)c(Cl)c1)NC1CCN(Cc2ccccc2)CC1`: 757 nM; for `O=C(Cc1c(Cl)cccc1Cl)NC1CCN(Cc2ccccc2)CC1`: 70.8 nM.
The same measure for `OC(CCCN1CCC(O)(c2ccc(Cl)cc2)CC1)c1ccc(F)cc1` (centres undefined) [HYDROXYHALOPERIDOL]: 28.6 nM.
Take `O=C(Cc1cccc(F)c1)NC1CCN(Cc2ccccc2)CC1`: the Ki stood at 153 nM.
For `O=C(Cc1cccc(Br)c1)NC1CCN(Cc2ccccc2)CC1` the value was 15.2 nM.
The same measure for `O=C(Cc1ccc([N+](=O)[O-])cc1[N+](=O)[O-])NC1CCN(Cc2ccccc2)CC1`: 243 nM.
Consider `COc1cccc(CC(=O)NC2CCN(Cc3ccccc3)CC2)c1`, for which the Ki amounted to 326 nM.
With `O=C(Cc1ccc(Cl)cc1)NC1CCN(Cc2ccccc2)CC1`, the Ki stood at 80.7 nM.
For `O=C(Cc1ccc(O)cc1)NC1CCN(Cc2ccccc2)CC1` the value was over 1000 nM; for `O=C(Cc1ccc(O)c(O)c1)NC1CCN(Cc2ccccc2)CC1`, over 1000 nM.
For `O=C(Cc1ccccc1O)NC1CCN(Cc2ccccc2)CC1` the value was 343 nM.
Consider `O=C(Cc1cccc(Cl)c1)NC1CCN(Cc2ccccc2)CC1`, for which the inhibitory constant (Ki) was found to be 36.9 nM.
The same measure for `O=C(Cc1ccc(Cl)cc1Cl)NC1CCN(Cc2ccccc2)CC1`: 24.5 nM.
For `COc1cc(CC(=O)NC2CCN(Cc3ccccc3)CC2)cc(OC)c1` the value was over 1000 nM; for `O=C(Cc1ccc([N+](=O)[O-])cc1)NC1CCN(Cc2ccccc2)CC1`, 105 nM.
